EBI2 block: blocks human EBI2 receptor beta-arrestin signaling. EBI2 beta-arrestin recruitment, luminescence, 7a,25-OHC stimulated. 360,000 compounds, 0.81% hits. inhibition, % at 5 µM. P32249; in the data active = inhibition above about 38%;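 also: enzyme fragment complementation signal reports receptor beta-arrestin coupling in cells; 0% = agonist plus DMSO wells and 100% = wells without agonist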
CXCR6 inh: inhibitors of human CXCR6 receptor | AID 602244 | CHO-K1 PathHunter CXCR6 beta-arrestin, luminescence | inhibition, % at 20 µM | O00574 | 360,000 compounds, 0.36% hits; in the data active = inhibition above about 34%, passing the limit was not always enough;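 also: antagonist mode with CXCL16 agonist at 10 nM final; 0% = 10 nM CXCL16 with DMSO and 100% = unstimulated wells without agonist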
Target sequence (O00574 whole entry, looked up): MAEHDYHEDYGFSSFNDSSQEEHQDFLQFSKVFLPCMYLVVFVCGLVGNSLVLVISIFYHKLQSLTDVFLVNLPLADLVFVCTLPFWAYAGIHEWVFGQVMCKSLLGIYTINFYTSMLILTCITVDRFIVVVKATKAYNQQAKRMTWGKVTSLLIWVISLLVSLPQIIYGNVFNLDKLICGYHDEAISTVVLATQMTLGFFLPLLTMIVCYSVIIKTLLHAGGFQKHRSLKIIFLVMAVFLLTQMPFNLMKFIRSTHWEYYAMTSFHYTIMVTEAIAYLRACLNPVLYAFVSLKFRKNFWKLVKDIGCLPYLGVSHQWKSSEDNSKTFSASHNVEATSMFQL
APJ antagonist: APJ receptor antagonism; inhibition, % at 20 µM; AID 2521; P35414; CHO-K1 APJ beta-arrestin complementation, luminescence; 330,000 compounds, 0.32% hits;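 active = inhibition above about 40% at 20 µM, limit read from the data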;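 also: cells challenged with 10 nM apelin-13 agonist together with compound; plate controls were apelin-13 plus DMSO wells for no effect and DMSO wells lacking apelin-13 for full effect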
APJ ag: activates the human apelin receptor APJ; activation, % at 20 µM; P35414; 330,000 compounds, 0.11% hits; CHO-K1 APJ PathHunter beta-arrestin, luminescence; 0% DMSO wells, 100% apelin;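 active = activation more than six SD over the plate average, tested at 20 µM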;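 also: 0% = DMSO alone and 100% = apelin-13 at 10 nM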
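Test system: CHO-K1 APJ beta-arrestin complementation cell line. Amount: cell density 1000 per well. Controls: DMSO negative, 10 nM Apelin-13 positive. Signal: luminescent beta-gal fragment complementation, chemiluminescent substrate. Read-out basis: agonist-driven arrestin binding to APJ. Timing: compound stimulation 90 min at 25 °C, detection 60 min.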
CCR6 antag: antagonists of human CCR6 receptor; AID 493098; 340,000 compounds, 0.49% hits; P51684; inhibition, % at 20 µM; CHO-K1 CCR6 PathHunter beta-arrestin, luminescence, CCL20-stimulated;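 active = compounds whose inhibition of the agonist-driven luminescence signal at 20 µM reaches about 50%, limit read from the data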;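 also: cells stimulated with CCL20 at 14 nM final; plate controls were DMSO with CCL20 for no effect and DMSO without agonist for full effect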
EBI2 conf: EBI2 (human) antagonism, single concentration confirmation; shares compounds with EBI2 block; EBI2 beta-arrestin luminescence, 7a,25-OHC antagonism; inhibition, % at 5 µM; 2,400 compounds, 29% hits; AID 651997;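 active = inhibition of at least 50%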
EBI2 agonist: activates EBI2, counter-screen for EBI2 antagonists; 2,400 tested, under 10 active; EBI2-expressing cells, agonist mode, luminescence, 60 min; 0% vehicle, 100% 7α,25-dihydroxycholesterol control; activation, % at 5 µM; shares compounds with EBI2 block;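 active = activation of at least 50%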
bGal counter: beta-galactosidase inhibition counter-screen; purified beta-galactosidase, luminescent Galacton Star, 15 min; AID 652176; 2,400 compounds, 1% hits; inhibition, % at 5 µM; shares compounds with EBI2 block;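 active = replicate-average signal at least 3 plate SD below neutral wells, shown as high inhibition, flagging enzyme-inhibiting false positives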;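 also: 0% = DMSO wells with enzyme and 100% = wells lacking enzyme; higher means stronger loss of beta-gal luminescence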
* = called active by the depositor; · = no result given. A selection: hits, their analogues and other compounds. The true share with any hit is near 1.5%.

SMILES	EBI2 block	CXCR6 inh	APJ antagonist	APJ ag	CCR6 antag	EBI2 conf	EBI2 agonist	bGal counter
CCN(CC)c1ccc(/C=N/c2sc3c(c2C#N)C2CCN3CC2)c(O)c1	10	15	·	·	38	·	·	·
Cc1cc([N+](=O)[O-])c(Cl)cc1NC(=O)C(C)C	-6	-3	4	-3	2	·	·	·
COc1ccc(OCC(=O)N2CCN(Cc3ccc4c(c3)OCO4)CC2)cc1	86*	-1	17	-1	7	59*	0	9
CN1CC2CN(Cc3ccccc3)S(=O)(=O)C2C1 (centres undefined)	-3	0	·	·	·	·	·	·
NC(N)=N/N=C/c1cn(-c2ccccc2)nc1-c1cccs1	-16	-18	-40	11*	3	·	·	·
N#Cc1ccc(OCC(=O)N2CCN(Cc3ccc4c(c3)OCO4)CC2)cc1	35	-2	-3	-2	20	·	·	·
CCn1nc(-c2cccs2)nc2c(=O)n(C)c(=O)nc1-2	26	13	·	·	100*	·	·	·
Cc1cccc(OCC(=O)N2CCN(Cc3cccnc3)CC2)c1	11	-4	-17	-1	1	·	·	·
O=C(c1cc2cc(Cl)ccc2[nH]1)N1CCC2(CC1)OCCO2	88*	-7	6	5	10	66*	2	-1
Cc1ccc(OCC(=O)N2CCN(Cc3cccnc3)CC2)cc1	53*	-11	4	-1	-5	13	-1	-8
C[C@]12CC[C@H]3[C@@H](CCC4=CC(=O)CC[C@@]43O)[C@@H]1CCC2=O	-5	-8	6	-5	-2	·	·	·
COC(=O)C1=C(c2ccc(F)cc2OCc2ccccc2)C[C@@H]2CC[C@H]1N2C(=O)NCCOc1ccc(OC)cc1	48*	14	5	-4	20	40	0	0
CCCNC(=O)N1[C@H]2CC[C@@H]1C(C(=O)OC)=C(c1c(C)noc1C)C2	3	-1	4	-3	-10	·	·	·
CCCCn1c(N)c(C(=O)OCCOC)c2nc3ccccc3nc21	8	7	31	-9	19	·	·	·
CC(C)NS(=O)(=O)c1ccc(OCC(=O)N2CCN(Cc3ccccc3)CC2)cc1	5	6	-3	5	7	·	·	·
COc1ccc(OCC(=O)N2CCN(Cc3nc4cc([N+](=O)[O-])ccc4n3C)CC2)cc1	74*	10	1	1	-15	38	-2	-8
CCOC(=O)C1(c2ccccc2)CCN(CCC(=O)Nc2ccc(OC)cc2)CC1	52*	-1	·	·	·	41	4	4

High-throughput results: PubChem BioAssay, Sanford-Burnham Center for Chemical Genomics
